Measurements: ChEMBL document CHEMBL1275433 (Antimicrob Agents Chemother, 2008)
≈ marks a conversion by molar mass, not a printed value. Calls of active or inactive are those of the source. The rule behind the calls is not given here.

What was measured:
[1] = Inhibition of Mycobacterium tuberculosis DNA gyrase GyrB/GyrA M74I mutant
Summary of the method: (§1)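 Enzyme unit: protein needed for 50% supercoiling of 0.4 μg relaxed pBR322 DNA in 1 h at 37°C. Wild-type and mutant enzymes assayed in parallel on the same day under identical conditions. Repeated two to four times; representative values reported.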

[2] = Inhibition of Mycobacterium tuberculosis DNA gyrase GyrA/GyrB N464S mutant gene; summary of the method: as §1
[3] = tested on: Mycobacterium tuberculosis
[4] = tested on: Mycobacterium tuberculosis; experiment: Antimicrobial activity against Mycobacterium tuberculosis harboring DNA gyrase GyrB QRDR; format: functional, organism-based
[5] = tested on: Mycobacterium tuberculosis; remark: listed apart in the source
[6] = tested on: Mycobacterium tuberculosis; remark: listed apart in the source
[7] = Inhibition of Mycobacterium tuberculosis DNA gyrase GyrB/GyrA A83S, S84A, I85V, F96W and P101M mutant; summary of the method: as §1
[8] = Inhibition of Mycobacterium tuberculosis DNA gyrase GyrB/GyrA M74I and A83S mutant; summary of the method: as §1
[9] = Inhibition of Mycobacterium tuberculosis DNA gyrase GyrB/GyrA S69V, A71G, E72D, T73V, M74I, N76K, A83S, S84A, I85V, F96W and P101M mutant; summary of the method: as §1
[10] = tested on: Mycobacterium tuberculosis; experiment: Antimicrobial activity against Mycobacterium tuberculosis harboring DNA gyrase GyrA QRDR; format: functional, organism-based
[11] = Inhibition of Mycobacterium tuberculosis DNA gyrase GyrB/GyrA A83S, S84A and I85V mutant; summary of the method: as §1
[12] = tested on: Mycobacterium tuberculosis; remark: listed apart in the source
[13] = tested on: Mycobacterium tuberculosis; remark: listed apart in the source
[14] = tested on: Mycobacterium tuberculosis; remark: listed apart in the source
[15] = Inhibition of Mycobacterium tuberculosis DNA gyrase GyrA/GyrB R447K mutant gene; summary of the method: as §1
[16] = tested on: Mycobacterium tuberculosis; remark: listed apart in the source
[17] = Inhibition of Mycobacterium tuberculosis DNA gyrase GyrA A83S mutant/GyrB R447K mutant gene; summary of the method: as §1
[18] = Inhibition of Mycobacterium tuberculosis DNA gyrase GyrA M74I and A83S mutant/GyrB R447K mutant gene; summary of the method: as §1
[19] = Inhibition of Mycobacterium tuberculosis DNA gyrase GyrB/GyrA A83S mutant; summary of the method: as §1
[20] = tested on: Mycobacterium tuberculosis; remark: listed apart in the source
[21] = tested on: Mycobacterium tuberculosis; remark: listed apart in the source
[22] = tested on: Mycobacterium tuberculosis; remark: listed apart in the source

SMILES | IC50 [1] | IC50 [2] | CC25 [3] | CC25 [5] | CC25 [6] | IC50 [7] | IC50 [8] | IC50 [9] | IC50 [11] | CC25 [12] | CC25 [13] | CC25 [14] | IC50 [15] | CC25 [16] | IC50 [17] | IC50 [18] | IC50 [19] | CC25 [20] | CC25 [21] | further results
CC1COc2c(N3CCN(C)CC3)c(F)cc3c(=O)c(C(=O)O)cn1c23 (configuration not stated) [OFLOXACIN] | 25 µM | 20 µM | 1.5 µM | 1.5 µM | 14 µM | 7 µM | 3 µM | Not Active | 8 µM | inactive | 0.5 µM | 3 µM | 7 µM | inactive | 4 µM | 11 µM | 7 µM | 3 µM | inactive | IC50 [4]: 10 µg/mL (≈ 27.7 µM); MIC50 [4]: 1 µg/mL (≈ 2.77 µM); IC50 [10]: 10 µg/mL (≈ 27.7 µM); MIC50 [10]: 1 µg/mL (≈ 2.77 µM)
CCn1cc(C(=O)O)c(=O)c2cc(F)c(N3CCNCC3)nc21 [ENOXACIN] | > 160 µM | – | – | – | – | 16 µM | 9 µM | Not Active | 11 µM | – | – | – | 23 µM | – | 19 µM | 16 µM | 16 µM | – | – | –
COc1c(N2C[C@@H]3CCCN[C@@H]3C2)c(F)cc2c(=O)c(C(=O)O)cn(C3CC3)c12 [MOXIFLOXACIN] | – | 7 µM | 0.5 µM | 0.5 µM | 3.5 µM | – | 1 µM | Not Active | – | inactive | 0.5 µM | 1 µM | 1 µM | inactive | – | 2 µM | – | 1 µM | inactive | CC25 [22]: 2.5 µM
CCn1cc(C(=O)O)c(=O)c2ccc(C)nc21 [NALIDIXIC ACID] | 3450 µM | 4100 µM | – | – | – | 1080 µM | 850 µM | Not Active | 2800 µM | – | – | – | 1080 µM | – | 850 µM | 520 µM | 950 µM | – | – | –
